Numbering of substitutions follows the chain as printed.

The values that follow come from PMC7983942 (Clinical Pharmacology and Therapeutics, 2020).

Common to all, as to assay type: in vitro ADME
Data set [1] concerns the target T1, OATP1B1*5 (Homo sapiens, UniProt Q9Y6L6, V174A).
T1 sequence (Q9Y6L6 1-691 V174A): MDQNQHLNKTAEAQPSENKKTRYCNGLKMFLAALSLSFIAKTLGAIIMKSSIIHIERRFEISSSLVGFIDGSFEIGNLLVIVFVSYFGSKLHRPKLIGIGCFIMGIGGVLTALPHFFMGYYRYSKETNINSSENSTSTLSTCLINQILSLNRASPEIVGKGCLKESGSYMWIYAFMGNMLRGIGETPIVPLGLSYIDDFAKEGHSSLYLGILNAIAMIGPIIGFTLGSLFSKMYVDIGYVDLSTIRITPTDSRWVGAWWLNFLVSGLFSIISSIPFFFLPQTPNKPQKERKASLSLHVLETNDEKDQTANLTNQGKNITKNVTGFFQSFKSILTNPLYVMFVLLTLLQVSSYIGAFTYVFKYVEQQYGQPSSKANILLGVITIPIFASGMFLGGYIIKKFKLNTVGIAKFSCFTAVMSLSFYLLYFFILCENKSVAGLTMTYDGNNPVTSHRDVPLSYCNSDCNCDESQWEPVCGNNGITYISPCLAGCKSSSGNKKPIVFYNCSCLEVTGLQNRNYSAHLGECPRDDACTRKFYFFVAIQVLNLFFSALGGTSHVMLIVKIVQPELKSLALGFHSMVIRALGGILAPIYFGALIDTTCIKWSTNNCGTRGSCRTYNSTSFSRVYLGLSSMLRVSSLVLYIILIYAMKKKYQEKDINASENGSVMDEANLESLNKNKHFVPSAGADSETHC
Briefly: Uptake into OATP1B1 variant-transfected vs wild-type HEK293 cells. The settings on record: for Uptake ratio (vs. wild‐type HEK293 cells): 2 minutes. Summed up: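 HEK293 cells stably expressing an OATP1B1 variant, alongside wild-type HEK293, were seeded at 0.5–1.2 × 10⁵ cells/well on poly-D-lysine plates. They grew 48 h at 37°C and 5% CO₂ in DMEM with 10% FBS, 1% pyruvate, nonessential amino acids and GlutaMAX. Substrate was 1 µM (0.5 µM where footnoted) for 2 min, then four ice-cold buffer washes and methanol lysis with internal standard. Uptake ratio (transfected/wild-type) is expressed as % of OATP1B1*14 in the same experiment; n=3 determinations.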

Data set [2] has as its target T2, OATP1B1*1A (Homo sapiens, UniProt Q9Y6L6).
T2 sequence (Q9Y6L6 1-691): T1 sequence (Q9Y6L6 1-691 V174A) with A174V
In words: Uptake into transporter-transfected vs wild-type HEK293 cells. Summed up:
(§1)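 HEK293 cells stably transfected with OATP1B1*1A, OATP1B3 or OATP2B1, plus wild-type cells, were seeded on poly-D-lysine plates. Culture was 48 h at 37°C in DMEM with 10% FBS, pyruvate, nonessential amino acids and GlutaMAX. Test compound was 1 µM for 2 min; rosuvastatin probe was 1 µM over 2–4 min. Cells were washed four times in ice-cold buffer and lysed in methanol with internal standard. Readouts were uptake ratio versus wild-type and glucuronide/probe ratio of ratios; mean ± SD, n=3 in one experiment.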

For data set [3], the target named is T3, OATP2B1 (Homo sapiens, UniProt O94956).
T3 sequence (O94956 1-709): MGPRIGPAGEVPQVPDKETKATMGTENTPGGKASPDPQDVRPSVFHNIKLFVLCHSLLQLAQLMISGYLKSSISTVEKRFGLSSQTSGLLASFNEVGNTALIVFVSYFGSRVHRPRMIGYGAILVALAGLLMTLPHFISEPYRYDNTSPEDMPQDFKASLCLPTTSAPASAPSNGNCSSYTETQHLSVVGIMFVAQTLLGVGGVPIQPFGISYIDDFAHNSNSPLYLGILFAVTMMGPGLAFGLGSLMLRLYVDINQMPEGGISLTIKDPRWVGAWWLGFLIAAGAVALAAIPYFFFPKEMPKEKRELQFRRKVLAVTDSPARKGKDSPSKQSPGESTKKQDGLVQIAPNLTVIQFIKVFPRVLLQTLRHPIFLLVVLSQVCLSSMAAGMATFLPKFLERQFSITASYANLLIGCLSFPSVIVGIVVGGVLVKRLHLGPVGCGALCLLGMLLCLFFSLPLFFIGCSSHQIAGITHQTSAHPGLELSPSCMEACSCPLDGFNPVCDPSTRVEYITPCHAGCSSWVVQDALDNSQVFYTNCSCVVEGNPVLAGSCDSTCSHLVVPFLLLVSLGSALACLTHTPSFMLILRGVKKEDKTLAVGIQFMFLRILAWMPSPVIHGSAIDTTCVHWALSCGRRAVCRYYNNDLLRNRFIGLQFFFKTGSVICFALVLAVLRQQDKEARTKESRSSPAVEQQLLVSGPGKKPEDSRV
The description is as above. The following applies: rosuvastatin 1 µM, two to four minutes. Summed up:
as §1

Where [4] appears, read: experiment 1, substrate concentration 0.5 µM.

For `CC(C)c1nc(N(C)S(C)(=O)=O)nc(-c2ccc(F)cc2)c1/C=C/[C@@H](O)C[C@@H](O)CC(=O)O` [Rosuvastatin], the “Uptake ratio as percentage of OATP1B1*14 in the same experiment” value in data set [1] (setting [4]) was 16%; in data set [1] (experiment 2, substrate 1 µM), 15%. Besides, the “Uptake ratio (vs. wild‐type HEK293 cells)” value in data set [1] (setting [4]) turned out to be 2.4 ± 0.4; in data set [1] (experiment 2, substrate 1 µM), 5.9 ± 0.5; in data set [2] (experiment 3, substrate 1 µM, 2 minutes), 51 ± 1.4. Further, the “Uptake ratio (vs. wild‐type HEK293 cells), probe” value in data set [2] (rosuvastatin 1 µM, two to four minutes) was 51.3 ± 1.4; in data set [3], 71.1 ± 9.6.
